12 compounds from ChEMBL document CHEMBL3352257, “In silico design of novel 2H-chromen-2-one derivatives as potent and selective MAO-B inhibitors” (Eur J Med Chem, 2015) can be followed below.

What all share (format): tissue-based
Data set [1] deals with T1, Amine oxidase [flavin-containing] B (Rattus norvegicus, UniProt P19643).
T1 sequence (P19643 whole entry): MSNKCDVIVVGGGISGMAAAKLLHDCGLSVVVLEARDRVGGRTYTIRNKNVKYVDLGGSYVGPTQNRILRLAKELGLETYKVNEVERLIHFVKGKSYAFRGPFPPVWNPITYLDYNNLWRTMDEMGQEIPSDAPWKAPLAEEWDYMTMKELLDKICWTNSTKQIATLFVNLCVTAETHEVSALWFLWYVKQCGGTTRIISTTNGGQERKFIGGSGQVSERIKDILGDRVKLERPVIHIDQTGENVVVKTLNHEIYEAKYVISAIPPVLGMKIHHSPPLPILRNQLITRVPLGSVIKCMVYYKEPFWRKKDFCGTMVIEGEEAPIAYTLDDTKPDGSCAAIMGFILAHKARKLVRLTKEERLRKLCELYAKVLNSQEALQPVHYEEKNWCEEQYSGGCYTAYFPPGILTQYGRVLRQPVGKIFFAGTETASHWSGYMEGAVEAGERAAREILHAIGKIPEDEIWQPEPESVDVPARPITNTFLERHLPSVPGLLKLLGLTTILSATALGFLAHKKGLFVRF
The experiment in a line: Inhibition of Sprague-Dawley rat MAO-B in brain mitochondrial homogenate assessed as 4-hydroxyquinoline by spectrophotometric method.

The target in data set [2] is T2, MAO-A (amine oxidase [flavin-containing] A) (Rattus norvegicus, UniProt P21396).
T2 sequence (P21396 whole entry): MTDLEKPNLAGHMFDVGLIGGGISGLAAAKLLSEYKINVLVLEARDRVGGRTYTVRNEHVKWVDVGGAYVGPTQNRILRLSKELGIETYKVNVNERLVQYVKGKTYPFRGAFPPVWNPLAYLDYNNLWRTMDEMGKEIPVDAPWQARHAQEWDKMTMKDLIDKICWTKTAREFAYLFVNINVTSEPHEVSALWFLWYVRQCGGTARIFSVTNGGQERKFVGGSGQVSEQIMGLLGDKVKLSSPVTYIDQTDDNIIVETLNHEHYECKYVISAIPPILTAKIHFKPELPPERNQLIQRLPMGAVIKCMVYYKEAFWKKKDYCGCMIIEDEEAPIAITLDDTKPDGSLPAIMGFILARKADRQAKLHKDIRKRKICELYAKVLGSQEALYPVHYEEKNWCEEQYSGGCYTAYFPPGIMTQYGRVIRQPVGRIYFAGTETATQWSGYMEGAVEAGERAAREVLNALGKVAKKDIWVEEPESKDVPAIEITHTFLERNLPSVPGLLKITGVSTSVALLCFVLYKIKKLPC
The experiment in a line: Inhibition of Sprague-Dawley rat MAO-A in brain mitochondrial homogenate assessed as 4-hydroxyquinoline at 10 uM by spectrophotometric method. Put shortly: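 Crude mitochondrial fraction from male Sprague-Dawley rat brain (200-250 g) was used at 1 mg/mL and pretreated with (-)-L-deprenyl 250 nM to isolate MAO-A. Compound was given at 10 μM in DMSO (final 5% v/v) with a 5 min preincubation. Kynuramine was added at 90 μM (KM), and 4-hydroxyquinoline formation was read at 314 nm for 5 min. Values are means of 2-3 independent experiments.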

The target in data set [3] is T3, Amine oxidase [flavin-containing] A (Rattus norvegicus, UniProt P21396).
T3 sequence (P21396 whole entry): T2 sequence (P21396 whole entry)
In words: Inhibition of Sprague-Dawley rat MAO-A in brain mitochondrial homogenate assessed as 4-hydroxyquinoline by spectrophotometric method. Put shortly: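 The MAO-A source was a crude male Sprague-Dawley rat brain mitochondrial fraction (1 mg/mL), pretreated with (-)-L-deprenyl 250 nM. Compound in DMSO (final 5% v/v) was preincubated for 5 min, then kynuramine was added at 90 μM (KM). 4-Hydroxyquinoline formation was monitored at 314 nm for 5 min.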

Take `O=c1cc(CCN2CCCCC2)c2ccc(OCc3cccc(Cl)c3)cc2o1`: the half-maximal inhibitory concentration (IC50) (as a rule, the midpoint of a concentration-inhibition curve) in data set [1] is 3800 nM. In addition, the inhibition (as a rule, the percentage by which the read-out fell short of the control) at 10 µM in data set [2] was determined as 1%. Regarding `CCNC(=O)Nc1cc(=O)oc2cc(OCc3cccc(Cl)c3)ccc12`, in data set [1], the IC50 is 31600 nM. Still for that read-out and setting: the figure for `O=C(O)COc1cc(=O)oc2cc(OCc3cccc(Cl)c3)ccc12` is 31600 nM. For `NC(=O)CCc1cc(=O)oc2cc(OCc3cccc(Cl)c3)ccc12`, the IC50 in data set [1] is 15.1 nM; in data set [3], 4270 nM. On the same counts, the results for `O=C(CCl)Nc1cc(=O)oc2cc(OCc3cccc(Cl)c3)ccc12` are 398 nM and 5750 nM.

For `NC(=O)CNc1cc(=O)oc2cc(OCc3cccc(Cl)c3)ccc12`, the concentration for half-maximal inhibition (IC50) in data set [1] was 49 nM; in data set [3], 95.5 nM.

In the case of `O=c1cc(CCO)c2ccc(OCc3cccc(Cl)c3)cc2o1`, the 50% inhibitory concentration (IC50) is 7.41 nM in data set [1] and 4680 nM in data set [3]. With `N#CCCc1cc(=O)oc2cc(OCc3cccc(Cl)c3)ccc12`, the IC50 in data set [1] was 28.8 nM. Further, in data set [2], the inhibition at 10 µM came to 22%. With `O=c1cc(CCBr)c2ccc(OCc3cccc(Cl)c3)cc2o1`, in data set [1], the IC50 is 32.4 nM. Moreover, in data set [2], the inhibition at 10 µM is 22%. The corresponding values for `O=c1cc(CCCl)c2ccc(OCc3cccc(Cl)c3)cc2o1` are 12.9 nM and 3%. `O=C(O)c1cc(=O)oc2cc(OCc3cccc(Cl)c3)ccc12`: in data set [1], the IC50 is 100000 nM. Take `O=C(O)CCc1cc(=O)oc2cc(OCc3cccc(Cl)c3)ccc12`: the IC50 in data set [1] was 1200 nM. Also, in data set [2], the inhibition at 10 µM amounted to 13%.
